Measurements taken from ChEMBL document CHEMBL4808196, “Dual Bcl-XL /Bcl-2 inhibitors discovered from DNA-encoded libraries using a fragment pairing strategy” (Bioorg Med Chem, 2021).
pEC50, pKd: −log10 of the molar value. Calls of active or inactive are those of the source. The rule behind the calls is not given here.

How the values were obtained:
[1] = target: T1, Bcl-2-like protein 1 (Homo sapiens, UniProt Q07817); assay: Binding affinity to Bcl-xl (unknown origin) measured by surface plasmon resonance based pull down assay
Procedure, shortened: (§1)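 Biotinylated ligand (2800 RU) immobilised on a streptavidin SPR chip. Bcl protein in HBS-EP running buffer injected at 0.5, 0.25, 0.125 and 0.062 µM. Association 120 s, dissociation 240 s, 30 µl/min, 25 C. Surface regenerated with a 5 s pulse of 10 mM NaOH. KD estimated by kinetic fitting.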

[2] = system: K562; assay: Cytotoxicity against human K562 cells assessed as cell survival measured after 72 hrs by MTT assay; format: cell-based; details: K562, 72 h
Procedure, shortened: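 MTT viability assay: 10^4 cells/well seeded and held overnight at 37 C, 5% CO2 (K562 in IMDM with 10% FCS). Serially diluted compounds added for 72 h of exposure. MTT added at 0.3 mg/ml final for 4 h at 37 C. Formazan dissolved in 10% SDS/0.01 N HCl, absorbance read at 560/690 nm. EC50 from concentration–response plot.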

[3] = target: T1, Bcl-2-like protein 1; assay: Binding affinity to Bcl-XL (unknown origin) using puma peptide by surface plasmon resonance-based competition assay; details: dose 1.0 µM
Procedure, shortened: (§2)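 SPR competition on a streptavidin chip carrying 2800 RU biotinylated ligand. Flowed 0.5 µM Bcl-XL alone or premixed with 1.0 µM native BH3 peptide: Bim 26mer or Puma 25mer. Binding responses compared.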

[4] = target: T1, Bcl-2-like protein 1; assay: Competitive binding affinity to Bcl-XL (unknown origin) using ABT-199 by western blot based pull down assay
[5] = target: T1, Bcl-2-like protein 1; assay: Binding affinity to Bcl-XL (unknown origin) using Bim peptide by surface plasmon resonance-based competition assay; procedure, shortened: as §2
[6] = target: T1, Bcl-2-like protein 1; assay: Binding affinity to recombinant Bcl-XL (unknown origin) premixed with human HeLa cell lysate incubated for 1 hr by SDS PAGE Western blot based pull down assay; format: subcellular
Procedure, shortened: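 Streptavidin magnetic beads loaded with 100 µM biotinylated compound in PBS-T for 30 min, washed, then equilibrated in HBS-EP. His-tagged recombinant Bcl-XL (0.2 µM) spiked into 10 µg HeLa lysate and incubated with beads for 1 h with rotation. Three washes, heat elution in SDS buffer (95 C, 5 min), SDS-PAGE, anti-His western blot.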

[7] = target: Induced myeloid leukemia cell differentiation protein Mcl-1 (Homo sapiens, UniProt Q07820); assay: Binding affinity to Mcl-1 (unknown origin) measured by surface plasmon resonance based pull down assay; procedure, shortened: as §1
[8] = target: Apoptosis regulator Bcl-2 (Homo sapiens, UniProt P10415); assay: Binding affinity to Bcl-2 (unknown origin) measured by surface plasmon resonance based […]; procedure, shortened: as §1
Apoptosis regulator Bcl-2, sequence (P10415 whole entry): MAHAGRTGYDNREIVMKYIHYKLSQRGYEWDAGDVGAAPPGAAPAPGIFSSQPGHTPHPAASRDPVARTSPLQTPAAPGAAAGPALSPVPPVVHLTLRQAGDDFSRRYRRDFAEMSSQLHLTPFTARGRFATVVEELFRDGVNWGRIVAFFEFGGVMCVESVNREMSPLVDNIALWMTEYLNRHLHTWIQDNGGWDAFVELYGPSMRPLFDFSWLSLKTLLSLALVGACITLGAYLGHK

T1 sequence (Q07817 whole entry): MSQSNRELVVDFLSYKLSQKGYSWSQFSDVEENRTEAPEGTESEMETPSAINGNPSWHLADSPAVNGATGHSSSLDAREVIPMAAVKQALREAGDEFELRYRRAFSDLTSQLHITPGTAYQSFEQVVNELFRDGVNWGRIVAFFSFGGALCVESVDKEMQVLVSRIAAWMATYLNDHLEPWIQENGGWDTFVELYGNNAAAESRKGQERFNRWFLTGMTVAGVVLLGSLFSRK
Induced myeloid leukemia cell differentiation protein Mcl-1, sequence (Q07820 whole entry): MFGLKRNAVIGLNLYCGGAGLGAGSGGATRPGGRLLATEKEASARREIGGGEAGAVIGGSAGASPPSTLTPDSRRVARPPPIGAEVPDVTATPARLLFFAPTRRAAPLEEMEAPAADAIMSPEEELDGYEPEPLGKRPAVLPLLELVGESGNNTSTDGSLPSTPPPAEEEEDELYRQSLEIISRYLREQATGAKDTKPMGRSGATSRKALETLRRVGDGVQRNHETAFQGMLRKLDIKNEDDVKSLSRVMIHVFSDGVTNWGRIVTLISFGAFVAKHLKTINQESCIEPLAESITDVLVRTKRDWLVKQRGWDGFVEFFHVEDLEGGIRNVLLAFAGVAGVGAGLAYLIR

| SMILES | pKd [1] | pEC50 [2] | Activity [3] | Activity [4] | Activity [5] | Activity [6] | pKd [7] | pKd [8] |
| --- | --- | --- | --- | --- | --- | --- | --- | --- |
| CC(C)C(NC1=NS(=O)(=O)c2ccccc21)C(=O)NCC(NC(=O)C1(NC(=O)COc2ccccc2-c2n[nH]c3ccc(Cl)cc23)CC1)C(=O)NC(=O)CCCCC[C@@H]1SC[C@@H]2NC(=O)N[C@@H]21 (some centres undefined) | 7.02 | 5.76 | Active | Active | Active | Active | 5.91 | 7.68 |
| CC1(C)CCC(CN2CCN(c3ccc(C(=O)NS(=O)(=O)c4ccc(NCC5CCOCC5)c([N+](=O)[O-])c4)c(Oc4cnc5[nH]ccc5c4)c3)CC2)=C(c2ccc(Cl)cc2)C1 [VENETOCLAX] |  | 5.68 |  |  |  |  |  |  |
